Assay [1] has as its system Calf thymus DNA. Kind of assay: Dimer binding constant for DNA of calf thymus at pH 5. In kind it is nucleic-acid assay. The settings on record: Bos taurus. The procedure, abridged:
(§1)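 Fluorimetric competition: calf thymus DNA (B = 1.6 × 10⁻⁶ M base pairs) with ethidium dimer (6.4 × 10⁻⁷ M) equilibrated 24 h with varied dimer concentrations, 20 °C. Buffers: 0.2 M sodium acetate pH 5, or 0.1 M NaCl/0.1 M Tris-HCl pH 7.4. Ex 540/em 610 nm. Displacement curve fitted to McGhee–von Hippel equations using n set by ethidium bromide competition, giving Kap.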

For assay [2], the system named is Calf thymus DNA. As to the kind of experiment: Dimer binding constant for DNA of calf thymus at pH 7.4. In kind it is nucleic-acid assay. The settings on record: Bos taurus. The procedure, abridged: as §1
Assay [3] deals with Calf thymus DNA. Kind of assay: Displacement of ethidium from DNA of calf thymus at pH 5. In kind it is nucleic-acid assay. The settings on record: Bos taurus. In outline: (§2)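 Ethidium dimer (6.4 × 10⁻⁷ M) pre-bound to calf thymus DNA (1.6 × 10⁻⁶ M base pairs), 24 h equilibration with competing dimer, 20 °C, in 0.2 M sodium acetate pH 5 or 0.1 M NaCl/0.1 M Tris-HCl pH 7.4. Fluorescence ex 540, em 610 nm. rf50 = ratio of total dimer to DNA base pairs displacing 50% of bound ethidium dimer.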

The subject of assay [4] is Calf thymus DNA. Kind of assay: Displacement of ethidium from DNA of calf thymus at pH 7.4. In kind it is nucleic-acid assay. The settings on record: Bos taurus. In outline:
as §2

In assay [5] the test system is Mus musculus. Kind of assay: Evaluated for the antitumor activity against L1210 Murine leukemia at optimum intraperitoneal dose 0.2 of the MTD.
Assay [6] deals with Mus musculus. Kind of assay: Evaluated for the antitumor activity against L1210 Murine leukemia at optimum intraperitoneal dose 0.4 of the MTD.
Assay [7] concerns Mus musculus. Kind of assay: Evaluated for the antitumor activity against L1210 Murine leukemia at optimum intraperitoneal dose 0.8 of the MTD.
For assay [8], the system named is Mus musculus. As to the kind of experiment: Evaluated for the antitumor activity against L1210 Murine leukemia at optimum intraperitoneal dose 0.25 of the MTD.
Assay [9] has as its system Mus musculus. As to the kind of experiment: Evaluated for the antitumor activity against L1210 Murine leukemia at optimum intraperitoneal dose 0.5 of the MTD.

Consider `COc1ccc2c(c1)c1c3cc[n+](CCN4CCC(C5CCN(CC[n+]6ccc7c(ccc8c7c7cc(OC)ccc7n8C)c6)CC5)CC4)cc3ccc1n2C`, for which the K app in assay [1] amounted to 5e+08; in assay [2] it was 6e+06. For the same molecule, the rf50 stood at 0.32 in assay [3] and 1.2 in assay [4].

`Cc1c2cc[n+](CCN3CCC(C4CCN(CC[n+]5ccc6c(C)c7[nH]c8ccc(O)cc8c7c(C)c6c5)CC4)CC3)cc2c(C)c2c1[nH]c1ccc(O)cc12`: the K app in assay [1] turned out to be 1e+08; in [2], 1e+06.

`COc1ccc2[nH]c3ccc4c[n+](CCN5CCC(C6CCN(CC[n+]7ccc8c(ccc9[nH]c%10ccc(OC)cc%10c98)c7)CC6)CC5)ccc4c3c2c1.[Cl-].[Cl-]`: the K app in assay [1] is 5e+08; in assay [2], 3e+06. Besides, the rf50 in [3] was 0.32; in assay [4] it was 3.4. In [5], this molecule showed a T/C of 130%.

Take `COc1ccc2[nH]c3c(C)c4cc[n+](CCN5CCC(C6CCN(CC[n+]7ccc8c(C)c9[nH]c%10ccc(OC)cc%10c9c(C)c8c7)CC6)CC5)cc4c(C)c3c2c1`: the K app came to 2e+08 in assay [1] and 1e+06 in assay [2].

In the case of `Oc1ccc2[nH]c3ccc4cc[n+](CCN5CCC(C6CCN(CC[n+]7ccc8ccc9[nH]c%10ccc(O)cc%10c9c8c7)CC6)CC5)cc4c3c2c1.[Cl-].[Cl-]`, the K app in [1] was determined as 5e+08; in assay [2], 1e+07. Besides, the rf50 in assay [3] is 0.32; in assay [4] it was 1.2. This molecule also came in with a T/C in [6] of 157%.

On to `COc1ccc2c(c1)c1c3c[n+](CCN4CCC(C5CCN(CC[n+]6ccc7ccc8c(c7c6)c6cc(OC)ccc6n8C)CC5)CC4)ccc3ccc1n2C.[Cl-].[Cl-]`, for which the K app was found to be 3e+08 in assay [1] and 2e+07 in [2]. The rf50 in [3] was 0.4; in assay [4] it was 0.72. Also, the T/C in [7] amounted to 155%.

As for `COc1ccc2[nH]c3ccc4cc[n+](CCN(C)CCCCCN(C)CC[n+]5ccc6ccc7[nH]c8ccc(OC)cc8c7c6c5)cc4c3c2c1`, the K app is 1e+08 in assay [1] and 8e+06 in assay [2]. Moreover, the rf50 in [3] turned out to be 0.8; in assay [4] it was 8.4.

As to `COc1ccc2[nH]c3ccc4cc[n+](CCN5CCC(C6CCN(CC[n+]7ccc8ccc9[nH]c%10ccc(OC)cc%10c9c8c7)CC6)CC5)cc4c3c2c1.[Cl-].[Cl-]` [DITERCALINIUM CHLORIDE], the K app in [1] amounted to 5e+08; in assay [2], 1e+07. The rf50 in assay [3] amounted to 0.32; in [4], 0.96. The same molecule displayed a T/C in [8] of 216%.

Regarding `Oc1ccc2[nH]c3ccc4c[n+](CCN5CCC(C6CCN(CC[n+]7ccc8c(ccc9[nH]c%10ccc(O)cc%10c98)c7)CC6)CC5)ccc4c3c2c1`, the K app in [1] amounted to 2e+08; in [2], 500000. Moreover, the rf50 in assay [3] was 0.5; in assay [4] it was 13.

Consider `COc1ccc2c(c1)c1c3c[n+](CCN4CCCCC4)ccc3ccc1n2C`, for which the values for the K app in assay [1] and in assay [2] were 1.8e+06 and 300000, respectively. The rf50 stood at 9.5 in assay [3] and 20 in assay [4].

Regarding `COc1ccc2[nH]c3ccc4cc[n+](CCN5CCC(CCCC6CCN(CC[n+]7ccc8ccc9[nH]c%10ccc(OC)cc%10c9c8c7)CC6)CC5)cc4c3c2c1`, the K app worked out at 1e+09 in assay [1] and 4e+06 in assay [2]. Besides, the rf50 in assay [3] came out at 0.25; in [4], 2.24.

Regarding `COc1ccc2[nH]c3ccc4cc[n+](CC(O)CN5CCC(C6CCN(CC(O)C[n+]7ccc8ccc9[nH]c%10ccc(OC)cc%10c9c8c7)CC6)CC5)cc4c3c2c1` (stereo not drawn), the K app in [1] stood at 1e+09; in [2] it was 2e+07. In addition, the rf50 in assay [3] is 0.24; in assay [4], 0.72.

Turning to `COc1ccc2[nH]c3ccc4cc[n+](CCCCCCCCCC[n+]5ccc6ccc7[nH]c8ccc(OC)cc8c7c6c5)cc4c3c2c1.[Br-].[Br-]`, the K app in assay [1] and in [2] was 3e+06 each time. Also, the rf50 in assay [3] turned out to be 2.4; in assay [4], 3. In assay [9], the T/C is on record as 124%.

As for `[Cl-].[Cl-].c1ccc2c(c1)[nH]c1ccc3cc[n+](CCN4CCC(C5CCN(CC[n+]6ccc7ccc8[nH]c9ccccc9c8c7c6)CC5)CC4)cc3c12`, the K app in assay [1] was 3e+08; in [2] it was 5e+06. Besides, the rf50 in assay [3] stood at 0.4; in assay [4], 1.4. In assay [9], this molecule registered a T/C of 121%.

The T/C is the result in the treated group divided by that in the control group, in per cent.
